Assay results: ChEMBL document CHEMBL1154841, “Cytotoxic triterpene dilactones from the stems of Kadsura ananosma” (J Nat Prod, 2010)

How the values were obtained:
Format in all cases: functional, cell-based
[1] = system: SK-BR-3; assay: Cytotoxicity against human SK-BR-3 cells after 48 hrs by MTT assay; details: SK-BR-3, 48 h
Procedure, shortened: (§1)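 Cells grown in RPMI-1640 or DMEM with 10% fetal bovine serum, 37 °C, 5% CO2. Seeded at 1 × 10^5 cells/mL; adherent lines attached 12 h before dosing, suspension cells (HL-60) seeded at dosing. Compound given at various concentrations in triplicate for 48 h; 10-hydroxycamptothecin positive control. MTT 4 h at 37 °C, lysis in 20% SDS-50% DMF, formazan read at 595 nm.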

[2] = system: SMMC-7721; assay: Cytotoxicity against of human SMMC7721 cells after 48 hrs by MTT assay; details: SMMC-7721, 48 h; procedure, shortened: as §1
[3] = system: HL-60; assay: Cytotoxicity against human HL60 cells after 48 hrs by MTT assay; details: HL-60, 48 h; procedure, shortened: as §1
[4] = system: PANC-1; assay: Cytotoxicity against human PANC1 cells after 48 hrs by MTT assay; details: PANC-1, 48 h; procedure, shortened: as §1
[5] = system: A549; assay: Cytotoxicity against human A549 cells after 48 hrs by MTT assay; details: A549, 48 h; procedure, shortened: as §1

Structure (SMILES)	IC50 [1] [µM]	IC50 [2] [µM]	IC50 [3] [µM]	IC50 [4] [µM]	IC50 [5] [µM]
C=C1C([C@@H](C)[C@H]2CC=C(C)C(=O)O2)=CC[C@]2(C)[C@H]1C[C@]1(O)[C@H]3O[C@]34C=CC(=O)OC(C)(C)[C@@H]4[C@H](OC(C)=O)C[C@@H]21 [LONGIPEDLACTONE N]	> 10	> 10	> 10	> 10	> 10
C=C1[C@@H]2C[C@]3(O)[C@H]4O[C@]45C=CC(=O)OC(C)(C)[C@@H]5[C@H](OC(C)=O)C[C@H]3[C@]2(C)CC[C@@]1(O)[C@@H](C)[C@H]1CC=C(C)C(=O)O1 [LONGIPEDLACTONE P]	> 10	> 10	> 10	> 10	> 10
C=C1C([C@@H](C)[C@H]2CC=C(C)C(=O)O2)=CC[C@]2(C)[C@H]1C[C@]1(O)C=C3C=CC(=O)OC(C)(C)[C@@H]3CC[C@@H]21 [LONGIPEDLACTONE A]	> 10	> 10	3.5	> 10	> 10
C=C1[C@@H]2C[C@]3(O)C=C4C=CC(=O)OC(C)(C)[C@@H]4[C@H](OC(C)=O)C[C@H]3[C@]2(C)CC[C@@]1(O)[C@@H](C)[C@H]1CC=C(C)C(=O)O1 [LONGIPEDLACTONE M]	> 10	> 10	4.1	> 10	> 10
C=C1[C@H]([C@@H](C)[C@H]2CC=C(C)C(=O)O2)CC[C@]2(C)[C@H]1C[C@]1(O)C=C3C=CC(=O)OC(C)(C)[C@@H]3[C@H](OC(C)=O)C[C@@H]21 [LONGIPEDLACTONE L]	> 10	> 10	7.3	> 10	> 10
C=C1C([C@@H](C)[C@H]2CC=C(C)C(=O)O2)=CC[C@]2(C)[C@H]1C[C@]1(O)C=C3C=CC(=O)OC(C)(C)[C@@H]3[C@H](OC(C)=O)C[C@@H]21 [LOGIPEDLACTONE J]	2.8	> 10	2	5.3	> 10
C=C1C([C@@H](C)[C@H]2CC=C(C)C(=O)O2)=CC[C@]2(C)[C@H]1C[C@]1(O)[C@H]3O[C@]34C=CC(=O)OC(C)(C)[C@@H]4CC[C@@H]21 [LONGIPEDLACTONE D]	> 10	> 10	> 10	> 10	> 10
C=C1[C@@H]2C[C@]3(O)[C@H]4O[C@]45C=CC(=O)OC(C)(C)[C@@H]5[C@H](O)C[C@H]3[C@]2(C)CC[C@@]1(O)[C@@H](C)[C@H]1CC=C(C)C(=O)O1 [LONGIPEDLACTONE I]	> 10	> 10	> 10	> 10	> 10
C=C1C([C@@H](C)[C@H]2CC=C(C)C(=O)O2)=CC[C@]2(C)[C@H]1C[C@]1(O)C=C3C=CC(=O)OC(C)(C)[C@@H]3[C@H](O)C[C@@H]21 [LONGIPEDLACTONE F]	7.4	> 10	2.3	8.8	> 10
C=C1C([C@@H](C)[C@H]2CC=C(C)C(=O)O2)=CC[C@]2(C)[C@H]1C[C@]1(O)[C@H]3O[C@]34C=CC(=O)OC(C)(C)[C@@H]4[C@H](O)C[C@@H]21 [LONGIPEDLACTONE G]	> 10	> 10	> 10	> 10	> 10
C=C1[C@H]([C@@H](C)[C@H]2CC=C(C)C(=O)O2)CC[C@@]2(C)[C@@H]3C[C@@H](OC(C)=O)[C@H]4C(C)(C)OC(=O)C[C@H]5OO[C@]3(C[C@@H]12)C[C@]54O [LONGIPEDLACTONE K]	> 10	> 10	> 10	> 10	> 10
